Assay results from ChEMBL document CHEMBL1129727, “Chiral pyrrolo[2,3-d]pyrimidine and pyrimido[4,5-b]indole derivatives: structure-activity relationships of potent, highly stereoselective A1-adenosine receptor antagonists” (J Med Chem, 1996).
pKi: −log10 of the molar value. In brackets after ≈: the same amount, converted by molar mass.

Assays:
[1] = biological target: Adenosine receptors; A1 & A2 (Rattus norvegicus) (UniProt P29276+P25099+P30543); assay: Selectivity ratio between A1 and A2-receptors estimated as A2/A1; format: protein assay
Chain of Adenosine receptors; A1 & A2 (Rattus norvegicus) (P30543 whole entry, looked up, one chain of several): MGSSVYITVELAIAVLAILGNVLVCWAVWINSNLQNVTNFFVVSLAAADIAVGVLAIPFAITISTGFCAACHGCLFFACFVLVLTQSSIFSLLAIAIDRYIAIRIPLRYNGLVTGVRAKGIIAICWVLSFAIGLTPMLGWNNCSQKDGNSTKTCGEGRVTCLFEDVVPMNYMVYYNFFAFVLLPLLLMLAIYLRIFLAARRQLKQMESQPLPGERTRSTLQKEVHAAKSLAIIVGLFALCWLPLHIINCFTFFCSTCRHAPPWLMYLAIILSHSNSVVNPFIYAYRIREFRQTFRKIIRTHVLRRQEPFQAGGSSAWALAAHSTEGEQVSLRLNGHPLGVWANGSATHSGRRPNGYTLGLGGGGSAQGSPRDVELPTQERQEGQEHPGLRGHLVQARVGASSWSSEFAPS

[2] = biological target: Adenosine receptor A2a (Rattus norvegicus, UniProt P30543); assay: Radioligand binding assay for [3H]NECA affinity towards adenosine A2A receptor of rat striatum; format: tissue-based
Chain of Adenosine receptor A2a (P30543 whole entry): as the sequence (P30543 whole entry, looked up, one chain of several) above
In short: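 Rat striatal membranes incubated with [3H]NECA. 50 nM N6-cyclopentyladenosine present to block A1 sites. Nonspecific binding defined with 5 mM theophylline. Five to six test concentrations, each in triplicate, in at least two separate experiments. Ki derived from inhibition of binding.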

[3] = biological target: T1, Adenosine receptor A1 (Rattus norvegicus, UniProt P25099); assay: Radioligand binding assay for [3H]-PIA affinity towards Adenosine A1 receptor of rat cerebral cortical membrane
T1 sequence (P25099 whole entry): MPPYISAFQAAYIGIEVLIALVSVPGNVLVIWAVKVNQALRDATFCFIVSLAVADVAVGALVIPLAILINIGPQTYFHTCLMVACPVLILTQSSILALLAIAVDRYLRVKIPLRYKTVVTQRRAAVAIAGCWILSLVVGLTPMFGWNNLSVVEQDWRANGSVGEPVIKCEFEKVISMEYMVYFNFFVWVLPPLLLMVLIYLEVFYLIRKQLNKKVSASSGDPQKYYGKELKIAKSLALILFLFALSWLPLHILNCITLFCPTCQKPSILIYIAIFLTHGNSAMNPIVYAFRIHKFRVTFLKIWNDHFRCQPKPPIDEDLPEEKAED
In short: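 Rat cerebral cortical membranes incubated with [3H]-(R)-PIA. Nonspecific binding defined with 10 μM 2-chloroadenosine. Five to six test concentrations, each in triplicate, in at least three separate experiments. Ki calculated from inhibition of binding.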

[4] = Solubility in 50 mM TRIS-HCl buffer containing 1% DMSO, pH 7.4; format: physicochemical; conditions: read-out: S
In short: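 Bruns–Fergus biochemical method. 10 mM DMSO stock diluted 1:100 into 50 mM Tris-HCl pH 7.4, shaken overnight at room temperature, centrifuged and filtered through cotton. Serial dilutions of the saturated supernatant tested in an A1 [3H]CHA binding assay (KD 1 nM).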

[5] = Solubility in 50 mM TRIS-HCl buffer containing 2.5% DMSO, pH 7.4; format: physicochemical; conditions: read-out: S
In short: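 A 10 mM DMSO stock was diluted 1:40 into 50 mM TRIS-HCl, pH 7.4 (2.5% DMSO), then shaken overnight at room temperature to equilibrium. After centrifugation, the supernatant was filtered and serially diluted. Dilutions were tested in an A1 binding assay with [3H]CHA (KD 1 nM).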

[6] = Partition coefficient (logP); format: physicochemical; conditions: octanol/water
[7] = biological target: T2, Adenosine receptor A2b (Rattus norvegicus) (UniProt P29276); assay: Antagonistic binding affinity for rat Adenosine A2B receptor
T2 sequence (whole entry): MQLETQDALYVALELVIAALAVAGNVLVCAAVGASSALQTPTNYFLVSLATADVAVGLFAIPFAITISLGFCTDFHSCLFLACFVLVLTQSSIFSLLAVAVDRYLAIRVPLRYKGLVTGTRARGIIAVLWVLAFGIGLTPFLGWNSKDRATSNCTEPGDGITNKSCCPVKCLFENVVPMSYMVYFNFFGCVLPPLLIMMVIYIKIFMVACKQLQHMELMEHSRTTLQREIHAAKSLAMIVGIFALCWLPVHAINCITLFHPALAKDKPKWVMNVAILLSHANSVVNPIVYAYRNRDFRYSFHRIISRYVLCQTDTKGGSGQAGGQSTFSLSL

[8] = biological target: T3, Adenosine receptor A3 (Rattus norvegicus) (UniProt P28647); assay: Percent inhibition of binding to rat Adenosine A3 receptor at 10 uM
T3 sequence (whole entry): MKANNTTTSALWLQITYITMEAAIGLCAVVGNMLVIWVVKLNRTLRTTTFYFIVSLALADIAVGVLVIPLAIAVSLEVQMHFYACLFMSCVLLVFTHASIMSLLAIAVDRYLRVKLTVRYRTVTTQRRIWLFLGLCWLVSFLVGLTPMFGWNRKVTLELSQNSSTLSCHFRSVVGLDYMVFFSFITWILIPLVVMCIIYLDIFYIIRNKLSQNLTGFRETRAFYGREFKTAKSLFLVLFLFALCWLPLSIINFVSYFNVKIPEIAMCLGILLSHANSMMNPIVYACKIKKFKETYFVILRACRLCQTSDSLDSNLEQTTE

[9] = biological target: Adenosine receptor A2a (Rattus norvegicus) (UniProt P30543); assay: Antagonism of NECA-stimulated adenylate cyclase at Adenosine A2A receptor in rat PC12 cell membranes
Chain of Adenosine receptor A2a (Rattus norvegicus) (P30543 whole entry): as the sequence (P30543 whole entry, looked up, one chain of several) above

SMILES	pKi [2]	pKi [3]	Selectivity ratio [1]	other results
Cc1nc2nc(-c3ccccc3)[nH]c(N[C@@H](C)c3ccccc3)c-2c1C				Selectivity [1]: > 47
Cc1[nH]c2nc(-c3ccccc3)nc(N[C@@H](C)c3ccccc3)c2c1C	< 4.52	6.19		
Cc1nc2nc(-c3ccccc3)[nH]c(N[C@H](C)c3ccccc3)c-2c1C	< 4.52	8.17		solubility [4]: 1.5 µM (≈ 0.514 µg/mL); solubility [5]: 5.9 µM (≈ 2.02 µg/mL); Selectivity [1]: > 4480; logP [6]: 3.5
CC(c1ccccc1)N1C(=O)C2(CCCC2)c2c(O)ncnc21 (configuration not stated)	4.05			Selectivity [1]: 26
O=C1Nc2ncnc(O)c2C12CCCC2				Selectivity [1]: 2.7
Cc1c(C)n([C@H](C)c2ccccc2)c2nc(-c3ccc(Cl)c(Cl)c3)nc(N)c12	< 4.52	6.48	> 91	
COc1ccc(-c2nc(N)c3c(C)c(C)n([C@H](C)c4ccccc4)c3n2)cc1	< 5.00	7.00	> 99	
C[C@@H](c1ccccc1)n1c2ccccc2c2c(N)nc(-c3ccccc3)nc21	< 4.52	7.19		
Cc1ccc([C@@H](C)n2c3ccccc3c3c(N)nc(-c4ccccc4)nc32)cc1	4.67	7.85	1530	
C[C@H](c1ccccc1)n1c2ccccc2c2c(N)nc(-c3ccccc3)nc21	5.21	8.59		solubility [4]: 0.48 µM (≈ 0.175 µg/mL); solubility [5]: 1.5 µM (≈ 0.547 µg/mL)
Cc1c(C)n([C@@H](C)c2ccccc2)c2ncnc(N[C@@H](C)c3ccccc3)c12	< 4.52			
C[C@H](c1ccccc1)N1C(=O)C2(CCCC2)c2c(O)nc(-c3ccccc3)nc21	< 4.52	< 4.52		
COc1cccc(-c2nc(N)c3c(C)c(C)n([C@H](C)c4ccccc4)c3n2)c1	< 5.00	7.08	> 120	
CC(c1ccccc1)n1c2ccccc2c2c(N)ncnc21 (configuration not stated)	4.56	5.95	25	
O=C1N(c2ccccc2)c2ncnc(O)c2C12CCCC2				Selectivity [1]: 13
O=C1Nc2nc[nH]c(=O)c2C12CCCC2	3.46	3.90		
Cc1c(C)n([C@H](C)c2ccccc2)c2nc(-c3ccccc3)nc(O)c12	< 4.52	5.53		Selectivity [1]: > 10
Cc1c(C)n([C@H](C)c2ccccc2)c2nc(-c3cccc(Cl)c3)nc(N)c12	4.79	8.12	2140	solubility [4]: 2.8 µM (≈ 1.06 µg/mL)
Oc1ncnc2c1c1ccccc1n2-c1ccccc1				Kb [7]: 3.4 µM; inhibition [8]: < 20%; Kb [9]: 2.5 µM
Cc1c(C)n([C@H](C)c2ccccc2)c2nc(-c3ccc(Cl)cc3)nc(O)c12	< 4.52	< 4.52		

Continued, in another order:

pKi [2]	pKi [3]	Selectivity ratio [1]	SMILES	other results
5.08	7.66		Nc1nc(-c2ccccc2)nc2c1c1ccccc1n2-c1ccccc1	Selectivity [1]: 377
5.28	8.02	537	Cc1c(C)n([C@H](C)c2ccccc2)c2nc(-c3ccccc3Cl)nc(N)c12	
< 4.52	6.53	> 101	Cc1ccc([C@H](C)n2c3ccccc3c3c(N)nc(-c4ccccc4)nc32)cc1	
< 4.52	6.31	> 62	Cc1c(C)n([C@@H](C)c2ccccc2)c2nc(-c3cccc(Cl)c3)nc(N)c12	
5.43	8.33	789	Cc1c(C)n([C@@H](C)c2ccccc2)c2nc(-c3ccccc3)nc(N)c12	solubility [4]: 0.26 µM (≈ 0.089 µg/mL)
< 4.52	7.30	> 600	Cc1c(C)n([C@H](C)c2ccccc2)c2nc(-c3ccc(Cl)cc3)nc(N)c12	solubility [4]: 2.2 µM (≈ 0.829 µg/mL); solubility [5]: 7.2 µM (≈ 2.71 µg/mL)
4.76	5.89		O=C1N(c2ccccc2)c2nc[nH]c(=O)c2C12CCCC2	
< 4.52			Cc1c(C)n([C@H](C)c2ccccc2)c2ncnc(N[C@H](C)c3ccccc3)c12	
< 4.52	6.49	> 94	C[C@@H](Cc1ccccc1)n1c2ccccc2c2c(N)nc(-c3ccccc3)nc21	
4.09	6.78	490	Cc1c(C)n([C@H](C)c2ccccc2)c2nc(-c3ccccc3)nc(N)c12	
< 4.52	< 4.52		C[C@@H](c1ccccc1)n1c2ccccc2c2c(O)nc(-c3ccccc3)nc21	
< 4.52	6.06	> 34	Cc1c(C)n([C@@H](C)c2ccccc2)c2nc(-c3ccc(Cl)cc3)nc(N)c12	
< 4.52	6.56	> 110	Cc1c(C)n([C@@H](C)c2ccccc2)c2nc(-c3ccccc3Cl)nc(N)c12	
< 4.52	< 4.52		C[C@H](c1ccccc1)n1c2ccccc2c2c(O)nc(-c3ccccc3)nc21	
	5.74	> 17	Cc1c(C)n([C@@H](C)c2ccccc2)c2nc(-c3ccc(Cl)c(Cl)c3)nc(N)c12	
< 4.52	< 4.52		Cc1c(C)n([C@@H](C)c2ccccc2)c2nc(-c3ccccc3)[nH]c(=O)c12	
< 4.52	< 4.52		Cc1c(C)n([C@@H](C)c2ccccc2)c2nc(-c3ccc(Cl)cc3)[nH]c(=O)c12	
